Data reported in ChEMBL document CHEMBL1134581, “Synthesis and in vitro antitumor activity of oligonucleotide-tethered and related platinum complexes” (J Med Chem, 2001).

Legend:
Assay type in all cases: functional, cell-based, Homo sapiens
A2780 = experiment: Growth and colony formation inhibition of A2780 ovarian cancer cell lines
Method in brief: (§1)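 Colony formation assay in A2780 (wt p53) and SW626 (mutant p53) monolayers, RPMI 1640 with 10% FBS and 2 mM L-glutamine, 37 °C, 5% CO2. 300–500 cells/well, attached 1 day, then serially diluted drug. Exposure 7 days for A2780, 10 days for SW626. Colonies fixed and stained with 0.1% crystal violet in methanol, then counted. IC50 extrapolated. Mean ± SD of three experiments.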

SK-OV-3 = experiment: Growth and colony formation inhibition of SKOV-3 ovarian cancer cell lines
Method in brief: (§2)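 Colony formation in PA-1 (wt p53, 7 days of drug) and SKOV-3 (p53-null, 10 days of drug). Both in RPMI 1640 with 10% FBS and 2 mM L-glutamine, 300–500 cells/well, attached 1 day. Colonies stained with 0.1% crystal violet in methanol and counted. IC50 extrapolated; three experiments. Also an MTT assay: PA-1 1000 cells/well, 1 day attachment, 5 days of drug; SKOV-3 600 cells/well, 2 days attachment, 7 days of drug. MTT 5 h, DMSO, read at 570/630 nm; four experiments.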

[1] = Growth and colony formation inhibition of SW626 ovarian cancer cell lines; method in brief: as §1
[2] = Growth and colony formation inhibition of PA-1 ovarian cancer cell lines; method in brief: as §2
[3] = Growth and colony formation inhibition of VM-1 leukemia cancer cell lines
Method in brief: (§3)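 CEM and teniposide-resistant CEM/VM-1 leukemia cells in suspension, MEM with 10% FBS and 2 mM L-glutamine, 37 °C, 5% CO2. Exponentially growing cells seeded in triplicate at 3 × 10^5 cells/mL. Drugs dissolved in DMSO or PBS, serially diluted, 48 h exposure. Growth inhibition by Coulter counting. IC50 extrapolated from the concentration–% inhibition plot. Mean ± SD of three experiments.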

CCRF-CEM = experiment: Growth and colony formation inhibition of CEM leukemia cancer cell lines; method in brief: as §3

IC50 (A2780) | IC50 (SK-OV-3) | IC50 (CCRF-CEM) | Substance | IC50 [1] | IC50 [2] | IC50 [3]
125 µM | > 200 µM |  | 3-(7a-Chloro-7-diisopropylamino-hexahydro-6-oxa-1,3a-diaza-platinum-7lambda*5*-phospha-inden-7-yloxy)-propionitrile | > 200 µM | 165 µM | 
 | 13 µM |  | Amminedichloro(2-hydroxyethylamine)platinum (II) |  | 0.7 µM | 
 | 6 µM |  | Amminedichloro(4-hydroxybutylamine)platinum (II) |  | 0.4 µM | 
 | 9 µM |  | Amminetetrachloro(4-hydroxybutylamine)platinum(IV) |  | 0.2 µM | 
 | 10 µM |  | Amminetetrachloro(4-hydroxyethylamine)platinum(IV) |  | 0.9 µM | 
 | 28.5 µM |  | CARBOPLATIN |  | 2.4 µM | 
0.6 µM | 0.5 µM | < 1 µM | CISPLATIN | 0.5 µM | 0.3 µM | < 1 µM
 | 30 µM |  | DICHLORO(AMMINO ETHYLAMMINO ETHANOL) PLATINUM(II) [listing 1 of 2 here] |  | 2.9 µM | 
 | 26 µM |  | DICHLORO(AMMINO ETHYLAMMINO ETHANOL) PLATINUM(II) [listing 2 of 2 here] |  | 1.7 µM | 
2.8 µM | 24 µM | 7 µM | Dichloro diacetyl oxy-(amino ethylamino ethanol) platinum | 28 µM | 1.5 µM | 7 µM
 | 20 µM |  | Dichlorodi(3-hydroxypropylamine)platinum (II) |  | 1.2 µM | 
 | 23 µM |  | Dichlorodi(4-hydroxybutylamine)platinum (II) |  | 1.5 µM | 
1.6 µM | 10 µM | 8 µM | Tetrachlorodi(3-hydroxypropylamine)platinum(IV) | 3 µM | 0.6 µM | 5 µM
2.2 µM | 4 µM | 10 µM | Tetrachlorodi(4-hydroxybutylamine)platinum(IV) | 7 µM | 1 µM | 10 µM

Substance | IC50 (A2780) | IC50 (SK-OV-3) | IC50 (CCRF-CEM) | IC50 [1] | IC50 [2] | IC50 [3]
Dichlorodiacetyl oxy-(ammino acetoxy butylammino ethanol) platinum (II) |  | 22 µM |  |  | 0.8 µM | 
Dichlorodiacetyl oxy-(ammino acetoxy ethylammino ethanol) platinum (II) |  | 10 µM |  |  | 2.8 µM | 
